Source: ChEMBL document CHEMBL3875202, “Design and optimization of aspartate N-acetyltransferase inhibitors for the potential treatment of Canavan disease” (Bioorg Med Chem, 2017)
Where a SMILES comes first, the peptide text is derived from it.

Test: Inhibition of recombinant human His-tagged maltose binding protein fused ANAT expressed in Escherichia coli NiCo21(DE3) using L-aspartate as substrate after 15 mins in presence of acetyl-CoA by DTNB based spectrophotometric method
How it was run: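 MBP-ANAT-His fusion purified on Ni Sepharose then amylose column. Assay: 20 mM HEPES pH 7.4, 150 mM NaCl, 5% glycerol, 40 µM DTNB, 40 µM acetyl-CoA, 2 mM L-aspartate, 25 µg enzyme, 200 µl total. Read at 412 nm for at least 15 min. Ki from twofold inhibitor dilutions; no-inhibitor and no-aspartate/no-inhibitor controls; pH of top-dose wells checked.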

Q: Which Ki does the source give for `O=C(O)CN(Cc1ccc(C(=O)O)c(C(=O)O)c1)c1cccc2ccccc12` here?
A: 115 µM

Q: With `O=C(O)CCC[C@H](NC(=O)c1ccccc1)C(=O)O` as the molecule, how does the Ki read?
A: 1600 µM

Q: With `O=C(O)C[C@H](NC(=O)CBr)C(=O)O` as the molecule, how does the Ki read?
A: > 2000 µM

Q: Which Ki does the source give for `O=C(O)CCC[C@H](NC(=O)Cc1ccccc1)C(=O)O` here?
A: 1160 µM

Q: With `O=C(O)CN(CCN1CCOCC1)Cc1ccc(C(=O)O)c(C(=O)O)c1` as the molecule, how does the Ki read?
A: 1080 µM

Q: Which Ki does the source give for `O=C(O)CN(Cc1ccc(C(=O)O)c(C(=O)O)c1)c1ccc(-c2ccccc2)cc1` here?
A: 953 µM

Q: With `O=C(O)CCN(Cc1ccc(C(=O)O)c(C(=O)O)c1)Cc1ccc(C(=O)O)cc1Br` as the molecule, how does the Ki read?
A: 2.01 µM

Q: Which Ki does the source give for `O=C(O)CC[C@H](NC(=O)Cc1ccccc1)C(=O)O` here?
A: 250 µM

Q: For `CC(C)(C)C(=O)N[C@@H](CCCC(=O)O)C(=O)O`, which Ki is on record?
A: 760 µM

Q: Which Ki does the source give for `O=C(O)CC[C@H](NC(=O)OCc1ccccc1)C(=O)O` here?
A: 12 µM

Q: Which Ki does the source give for `O=C(O)CCN(Cc1ccc(C(=O)O)c(C(=O)O)c1)Cc1ccc(C(=O)O)cc1Cl` here?
A: 1.7 µM

Q: Which Ki does the source give for `O=C(O)/C=C(\Br)C(=O)O` here?
A: 367 µM

Q: For `O=C(O)CN(Cc1ccc(C(=O)O)c(C(=O)O)c1)Cc1ccccc1OC(F)(F)F`, which Ki is on record?
A: 464 µM

Q: Which Ki does the source give for `O=C(O)C[C@H](NC(=O)OCc1ccccc1)C(=O)O` here?
A: 17 µM

Q: Which Ki does the source give for `O=C(O)CCN(Cc1cccc(Br)c1)Cc1ccc(C(=O)O)c(C(=O)O)c1` here?
A: 101 µM

Q: For `O=C(O)CCN(Cc1ccc(C(=O)O)c(C(=O)O)c1)Cc1c(Cl)cc(C(=O)O)cc1Cl` [listing 1 of 2 here], which Ki is on record?
A: 0.6 µM

Q: With `CCCC(=O)N[C@@H](CCC(=O)O)C(=O)O` as the molecule, how does the Ki read?
A: 270 µM

Q: For `O=C(O)C[C@H](NCCCCc1ccccc1)C(=O)O`, which Ki is on record?
A: 100 µM

Q: Which Ki does the source give for `Cc1ccc(CN(CCC(=O)O)Cc2ccc(C(=O)O)c(C(=O)O)c2)cc1` here?
A: 2750 µM

Q: Which Ki does the source give for `O=C(O)CN(Cc1ccc(C(=O)O)c(C(=O)O)c1)Cc1ccccc1Br` here?
A: 114 µM

Q: Which Ki does the source give for `O=C(O)CCN(Cc1ccc(C(=O)O)c(C(=O)O)c1)Cc1ccc(C(=O)O)cc1C(F)(F)F` here?
A: 17 µM

Q: Which Ki does the source give for `Cc1cccc(CN(CC(=O)O)Cc2ccc(C(=O)O)c(C(=O)O)c2)c1` here?
A: 1700 µM

Q: With `O=C(O)CCN(Cc1ccc(C(=O)O)c(C(=O)O)c1)Cc1ccc(C(=O)O)cc1-c1cccc2ccccc12` as the molecule, how does the Ki read?
A: 187 µM

Q: For `O=C(O)CCN(Cc1ccc(C(=O)O)cc1)Cc1ccc(C(=O)O)c(C(=O)O)c1`, which Ki is on record?
A: 29 µM

Q: Which Ki does the source give for `O=C(O)CCN(Cc1ccc(C(=O)O)c(C(=O)O)c1)Cc1ccc(C(=O)O)cc1-c1ccccc1` here?
A: 47.4 µM

Q: For `O=C(O)CC[C@H](NC(=O)CCCc1ccccc1)C(=O)O`, which Ki is on record?
A: 610 µM

Q: For `O=C(O)CCN(Cc1ccc(C(=O)O)c(C(=O)O)c1)Cc1ccccc1C(F)(F)F`, which Ki is on record?
A: 88 µM

Q: For `Cc1ccc(CN(CC(=O)O)Cc2ccc(C(=O)O)c(C(=O)O)c2)cc1`, which Ki is on record?
A: 4230 µM

Q: For `O=C(O)CCN(Cc1ccc(C(=O)O)c(C(=O)O)c1)Cc1ccc(C(=O)O)c(C(F)(F)F)c1`, which Ki is on record?
A: 930 µM

Q: For `O=C(O)CN(Cc1cccc(OC(F)(F)F)c1)Cc1ccc(C(=O)O)c(C(=O)O)c1`, which Ki is on record?
A: 246 µM

Q: Which Ki does the source give for `C=CCN(CC(=O)O)Cc1ccc(C(=O)O)c(C(=O)O)c1` here?
A: 719 µM

Q: For `O=C(O)CCN(Cc1ccc(Br)cc1)Cc1ccc(C(=O)O)c(C(=O)O)c1`, which Ki is on record?
A: 370 µM

Q: For `O=C(O)CCN(Cc1ccc(C(=O)O)c(C(=O)O)c1)c1cccc2ccccc12`, which Ki is on record?
A: 34 µM

Q: For `O=C(CCc1ccccc1)NC(C(=O)O)C(=O)O`, which Ki is on record?
A: 1400 µM

Q: For `O=C(O)C[C@H](NC(=O)CCc1ccccc1C(F)(F)F)C(=O)O`, which Ki is on record?
A: 100 µM

Q: With `NC(=O)c1ccc(CN(CC(=O)O)Cc2ccc(C(=O)O)c(C(=O)O)c2)cc1` as the molecule, how does the Ki read?
A: 1880 µM

Q: For `Cc1cccc(CN(CCC(=O)O)Cc2ccc(C(=O)O)c(C(=O)O)c2)c1`, which Ki is on record?
A: 563 µM

Q: Which Ki does the source give for `O=C(O)C[C@H](NC(=O)CCc1ccc(O)c(O)c1)C(=O)O` here?
A: 1560 µM

Q: Which Ki does the source give for `O=C(O)CC[C@H](NC(=O)c1ccccc1)C(=O)O` here?
A: 130 µM

Q: For `C[C@H](N)C(=O)N[C@@H](CC(=O)O)C(=O)O` (H-Ala-Asp-OH), which Ki is on record?
A: 1600 µM

Q: With `O=C(O)CCN(Cc1ccc(C(=O)O)c(C(=O)O)c1)Cc1c(Cl)cc(C(=O)O)cc1Cl` [listing 2 of 2 here] as the molecule, how does the Ki read?
A: 0.61 µM

Q: For `O=C(O)CN(Cc1ccc(C(F)(F)F)cc1)Cc1ccc(C(=O)O)c(C(=O)O)c1`, which Ki is on record?
A: 791 µM

Q: For `O=C(O)C[C@H](NC(=O)CCc1ccc(-c2ccccc2)cc1)C(=O)O`, which Ki is on record?
A: 210 µM

Q: With `O=C(O)CCC[C@H](NC(=O)CCc1ccccc1)C(=O)O` as the molecule, how does the Ki read?
A: 2900 µM

Q: Which Ki does the source give for `O=C(O)CCC[C@H](NC(=O)CCCc1ccccc1)C(=O)O` here?
A: 740 µM

Q: With `O=CCN(CC(=O)O)Cc1ccc(C(=O)O)c(C(=O)O)c1` as the molecule, how does the Ki read?
A: 1290 µM

Q: For `O=C(O)CN(Cc1cccc(C(F)(F)F)c1)Cc1ccc(C(=O)O)c(C(=O)O)c1`, which Ki is on record?
A: 104 µM

Q: With `Cc1ccccc1CCC(=O)N[C@@H](CC(=O)O)C(=O)O` as the molecule, how does the Ki read?
A: 280 µM

Q: With `O=C(O)C[C@H](NCc1ccccc1)C(=O)O` as the molecule, how does the Ki read?
A: 620 µM

Q: Which Ki does the source give for `CC(C)(C)C(=O)N[C@@H](CCC(=O)O)C(=O)O` here?
A: 280 µM

Q: For `O=C(O)CCN(Cc1ccc(C(=O)O)c(C(=O)O)c1)Cc1ccc(C(=O)O)cc1F`, which Ki is on record?
A: 4.06 µM

Q: For `O=C(O)CCN(Cc1ccc(C(=O)O)c(C(=O)O)c1)c1ccc(-c2ccccc2)cc1`, which Ki is on record?
A: 550 µM

Q: Which Ki does the source give for `O=C(O)CCC[C@H](NC(=O)CCC(=O)O)C(=O)O` here?
A: > 2000 µM

Q: Which Ki does the source give for `O=C(O)CN(Cc1ccc(OC(F)(F)F)cc1)Cc1ccc(C(=O)O)c(C(=O)O)c1` here?
A: 749 µM

Q: With `O=C(O)CCN(Cc1ccc(C(F)(F)F)cc1)Cc1ccc(C(=O)O)c(C(=O)O)c1` as the molecule, how does the Ki read?
A: 186 µM

Q: With `CCCC(=O)N[C@@H](CCCC(=O)O)C(=O)O` as the molecule, how does the Ki read?
A: > 2000 µM

Q: With `O=C(O)C[C@H](NC(=O)CCc1cccc(C(F)(F)F)c1)C(=O)O` as the molecule, how does the Ki read?
A: 1220 µM

Q: For `O=C(O)C[C@H](NC(=O)c1ccccc1)C(=O)O`, which Ki is on record?
A: > 2000 µM

Q: With `CC(=O)c1ccc(CN(CC(=O)O)Cc2ccc(C(=O)O)c(C(=O)O)c2)cc1` as the molecule, how does the Ki read?
A: 2540 µM

Q: Which Ki does the source give for `O=C(O)CN(Cc1ccc(C(=O)O)cc1)Cc1ccc(C(=O)O)c(C(=O)O)c1` here?
A: 104 µM

Q: For `O=C(O)C[C@H](NC(=O)c1ccc2ccccc2c1)C(=O)O`, which Ki is on record?
A: 390 µM

Q: For `O=C(O)C[C@H](NCCc1ccccc1)C(=O)O`, which Ki is on record?
A: 250 µM

Q: Which Ki does the source give for `O=C(O)CN(Cc1ccc(OC(F)F)cc1)Cc1ccc(C(=O)O)c(C(=O)O)c1` here?
A: 489 µM

Q: For `O=C(O)CN(Cc1ccc(Br)cc1)Cc1ccc(C(=O)O)c(C(=O)O)c1`, which Ki is on record?
A: 1200 µM

Q: Which Ki does the source give for `O=C(O)CCN(Cc1ccc(C(=O)O)c(C(=O)O)c1)Cc1ccccc1Br` here?
A: 173 µM

Q: For `O=C(O)CN(Cc1cccc(Br)c1)Cc1ccc(C(=O)O)c(C(=O)O)c1`, which Ki is on record?
A: 269 µM

Q: With `O=C(O)CN(Cc1ccccc1)Cc1ccc(C(=O)O)c(C(=O)O)c1` as the molecule, how does the Ki read?
A: 420 µM

Q: For `O=C(O)CCN(Cc1ccc(C(=O)O)c(C(=O)O)c1)Cc1c(Br)cc(C(=O)O)cc1Br`, which Ki is on record?
A: 0.77 µM

Q: Which Ki does the source give for `O=C(O)C[C@H](NC(=O)CCCc1ccccc1)C(=O)O` here?
A: 200 µM

Q: With `O=C(O)CCN(Cc1cccc(C(F)(F)F)c1)Cc1ccc(C(=O)O)c(C(=O)O)c1` as the molecule, how does the Ki read?
A: 37 µM

Q: Which Ki does the source give for `O=C(O)CC[C@H](NC(=O)CCc1ccccc1)C(=O)O` here?
A: 38 µM

Q: For `Cc1ccccc1CN(CCC(=O)O)Cc1ccc(C(=O)O)c(C(=O)O)c1`, which Ki is on record?
A: 724 µM

Q: For `O=C(O)C[C@H](NC(=O)CCl)C(=O)O`, which Ki is on record?
A: 200 µM

Q: For `O=C(O)C[C@H](NCCCc1ccccc1)C(=O)O`, which Ki is on record?
A: 120 µM

Q: For `Cc1ccccc1CN(CC(=O)O)Cc1ccc(C(=O)O)c(C(=O)O)c1`, which Ki is on record?
A: 1400 µM

Q: Which Ki does the source give for `O=C(O)CN(Cc1ccc(C(=O)O)c(C(=O)O)c1)Cc1ccccc1C(F)(F)F` here?
A: 390 µM

Q: With `O=C(O)CCNCc1ccc(C(=O)O)c(C(=O)O)c1` as the molecule, how does the Ki read?
A: 1710 µM

Q: With `O=C(O)C[C@H](NC(=O)c1ccc(C(F)(F)F)cc1)C(=O)O` as the molecule, how does the Ki read?
A: 380 µM

Q: Which Ki does the source give for `O=C(O)CN(Cc1ccc(C(=O)O)c(C(=O)O)c1)c1ccc2ccccc2c1` here?
A: 538 µM

Q: With `O=C(O)C[C@H](NC(=O)Cc1ccccc1)C(=O)O` as the molecule, how does the Ki read?
A: 460 µM

Q: With `CC(C)(C)c1ccc(CN(CC(=O)O)Cc2ccc(C(=O)O)c(C(=O)O)c2)cc1` as the molecule, how does the Ki read?
A: 687 µM

Q: With `O=C(O)C[C@H](NC(=O)CCc1ccccc1)C(=O)O` as the molecule, how does the Ki read?
A: 31 µM

Q: Which Ki does the source give for `CC(C)(C)c1ccc(CN(CCC(=O)O)Cc2ccc(C(=O)O)c(C(=O)O)c2)cc1` here?
A: 1660 µM

Q: Which Ki does the source give for `COc1ccc(CCC(=O)N[C@@H](CC(=O)O)C(=O)O)cc1` here?
A: 1500 µM

Q: With `O=C(O)CN(Cc1ccc(C(F)(F)C(F)(F)C(F)(F)F)cc1)Cc1ccc(C(=O)O)c(C(=O)O)c1` as the molecule, how does the Ki read?
A: 426 µM
